The full list was thinned out, with hits kept by preference.
FLuc stim CS – affects firefly luciferase, flagging false hits in luciferase stimulation screens; P08659; ATPlite luciferase biochemical, luminescence, 10 min; 0 = ATP-free wells, 1 = DMSO control; activation factor at 10 µM; 200,000 tested, under 10 active;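 active means luciferase activation factor, scaled between plate controls, of at least 2 with compound at 10 µM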
Target sequence (P08659 whole entry, looked up): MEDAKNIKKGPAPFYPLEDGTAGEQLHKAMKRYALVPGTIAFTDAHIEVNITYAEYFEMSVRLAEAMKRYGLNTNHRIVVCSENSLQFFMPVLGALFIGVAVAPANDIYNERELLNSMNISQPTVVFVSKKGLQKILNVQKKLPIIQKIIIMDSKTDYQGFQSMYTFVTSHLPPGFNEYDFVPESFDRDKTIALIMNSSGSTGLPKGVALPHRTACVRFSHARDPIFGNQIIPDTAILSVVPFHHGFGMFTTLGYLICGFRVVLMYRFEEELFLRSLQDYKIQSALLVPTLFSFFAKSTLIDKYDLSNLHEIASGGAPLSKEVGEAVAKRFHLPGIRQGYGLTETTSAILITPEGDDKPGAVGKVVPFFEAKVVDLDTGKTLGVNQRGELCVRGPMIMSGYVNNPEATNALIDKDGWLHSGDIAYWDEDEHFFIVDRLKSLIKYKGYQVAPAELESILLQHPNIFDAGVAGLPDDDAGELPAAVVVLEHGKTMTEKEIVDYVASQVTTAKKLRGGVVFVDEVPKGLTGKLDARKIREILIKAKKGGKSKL
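Assay system – cell-free luciferase reagent · Medium – PBS-based ATP solution · Dosing – test compounds dosed from 2 mM stocks in 100% DMSO · Timing – 10 min, room temperature · Technique – light output (luminescence) · Measure – luminescence gain marking luciferase activators · Controls – No-ATP low control, compound-free enzyme-plus-ATP high control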
Diaphorase act – activates diaphorase or chemically reduces, flagging diaphorase assay artifacts | hit rate 0.005% among 190,000 | Diaphorase/resazurin coupled assay, resorufin fluorescence, 16 min; hits give high values; 1 = vehicle wells, 0 = NADH-free wells | activation factor at 20 µM | AID 1229;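 active means diaphorase activity raised at least twofold by the compound at 20 µM; inactive means activation factor below 2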
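Material: Clostridium kluyveri diaphorase, purified enzyme; Quantity: enzyme 0.07 U/mL final; Medium: HEPES pH 7.4 buffer with MgCl2 and Tween 20; Dosing: single compound dose of 20 µM, 1% DMSO final; Schedule: 16 min reaction at room temperature; Measured by: red resorufin fluorescence at 544/590 nm excitation/emission.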
FLuc inhib CS – Photinus pyralis luciferase inhibition counter-screen | P08659 | ATPLite firefly luciferase biochemical luminescence, 10 min | inhibition, % at 10 µM | hit rate 1.5% among 200,000 | AID 1006;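 active means inhibition above about 50% when tested at 10 µM, limit read from the data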
ABCG2 block – inhibitors of human ABCG2 transporter, ABCB1 counter-screen; AID 1325; hit rate 0.1% among 190,000; inhibition, % at 6.6 µM; IgMXP3 cells, JC-1 efflux, flow cytometry;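 active means inhibition above 80%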;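 further: 0% = DMSO and 100% = nicardipine control wells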
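test system = two drug-resistant human cell lines, ABCG2 and ABCB1 | amount = 3 million cells/mL final, two lines in 1:1 ratio | reagent = JC-1 transporter substrate | doses = one concentration, 6.6 µM final | incubation = 10 min at 25 °C | signal = flow cytometric JC-1 green MFI at 530 nm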
ABCB6 inh 2 – human ABCB6 transporter inhibition | Q9NP58 | K562-ABCB6 porphyrin accumulation, flow cytometry, 1 h; hits give low values | fluorescence ratio to DMSO, % at 10 µM | hit rate 0.19% among 360,000;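 active means fluorescence ratio to DMSO below 75%, the collection mean minus 3 SD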;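 further: signal is porphyrin accumulated inside mitochondria; 100% equals median channel fluorescence of DMSO control wells; lower ratio means ABCB6 inhibition with less porphyrin fluorescence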
ABCB1 block – blocks JC-1 efflux by human ABCB1 transporter. inhibition, % at 6.6 µM. CCRF-Adr cells, flow cytometry. AID 1326. hit rate 0.067% among 190,000. P08183; in the data active means inhibition above about 40%;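 further: 0% = vehicle and 100% = reference inhibitor; higher value means more JC-1 retained so stronger ABCB1 efflux block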
ABCB6 blocker 1 – human ABCB6 transporter inhibition; shares compounds with ABCB6 inh 2; K562-ABCB6 porphyrin accumulation, flow cytometry, 1 h; hits give low values; ratio response (% of DMSO), % at 10 µM; 700 tested, under 10 active; AID 602430;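 active means repeat-averaged ratio response below 75% of DMSO, the collection mean minus 3 SD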;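 further: median porphyrin fluorescence at 575 nm with 488 nm excitation from mitochondria; lower ratio means less porphyrin signal so ABCB6 inhibition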
Numbers without * were called inactive; nt = not tested or not shown.

SMILES	FLuc stim CS	Diaphorase act	FLuc inhib CS	ABCG2 block	ABCB6 inh 2	ABCB1 block	ABCB6 blocker 1
Cc1ccc(C(=O)NCc2ccc3c(c2)OCO3)cc1S(=O)(=O)N1CCOCC1	1	0.9	-2	2	98	1	nt
CCOc1cc(NC(=O)c2ccccc2OC)c(OCC)cc1NC(=O)c1ccccc1	nt	nt	nt	nt	96	nt	nt
COc1ncnc(OC)c1S(=O)(=O)Nc1ccc(C(F)(F)F)cc1	nt	nt	nt	nt	161	nt	nt
COC(=O)[C@H](CCSC)NC(=O)Nc1ccc(C)c(C)c1	1	0.9	-2	16	69*	0	101
O=C(CCc1ccccc1)c1ccc2c(c1)OCCCO2	0.8	1	18	1	91	0	nt
O=C(OCC(=O)c1ccc(Cl)s1)c1cnccn1	nt	nt	nt	nt	97	nt	nt
CC(C)(C)c1ccc(Cn2nnc3c(=O)[nH]c(C4CCCN(C(=O)Cc5cccs5)C4)nc32)cc1 (centres undefined)	1	0.7	-2	5	93	1	nt
O=C(c1cccs1)N1CCC(c2nc3c(nnn3Cc3ccccc3Cl)c(=O)[nH]2)CC1	nt	nt	nt	nt	99	nt	100
CSc1ccccc1NC(=O)COc1ccc(Cl)cc1Cl	1	0.8	-3	2	92	0	nt
CCN(c1cccc(C(F)(F)F)c1)S(=O)(=O)c1ccc2c(c1)CCN2C(=O)C1CC1	1.1	0.9	-8	18	72*	2	101
Cc1cc2nc(-c3ccc(SCc4ccccn4)nc3)[nH]c2cc1C	0.8	0.9	18	0	97	0	nt
COCCNC(=O)C1(C)CCN(Cc2ccc(C(C)C)cc2)C1 (centres undefined)	nt	nt	nt	nt	97	nt	nt
CN(C)CCNC(=O)C1(C)Cc2c(-c3cccc(C(F)(F)F)c3)ccnc2O1 (centres undefined)	nt	nt	nt	nt	93	nt	nt
Cc1cccc(C)c1OCC(=O)NNC(=S)NC(=O)C1CC1	nt	nt	nt	nt	97	nt	nt
COc1ccc(C(=O)NC(=S)NCc2ccc(-c3nc4ccccc4o3)cc2)cc1OC	1	0.9	1	0	93	0	nt
CCN(CC(=O)Nc1ccc(S(=O)(=O)N2CCCC2)cc1)CC(=O)Nc1ccccc1C(F)(F)F	nt	nt	nt	nt	98	nt	nt
CC(NC(=O)CN1CCc2ccccc21)c1ccccc1 (centres undefined)	1.1	0.8	-7	7	59*	1	103
CSCCC(NC(N)=O)C(=O)N(C)CC(=O)Nc1cc(C)ccc1C (centres undefined)	1.1	0.9	-9	-3	69*	-1	100
CC1=CC(C)(C)N2C(=O)C3(C(C#N)=C(N)Oc4cc(C)oc(=O)c43)c3cc(C)cc1c32 (centres undefined)	nt	nt	nt	nt	67*	nt	96
CC1(C(=O)NS(=O)(=O)c2cccc(F)c2)CCN1C(=O)CCc1ccc(Cl)cc1Cl (centres undefined)	nt	nt	nt	nt	97	nt	nt
C#CCNC(=O)C1=C[C@H](C(C)(C)C)C[C@H](OCCCCO)O1	nt	nt	nt	nt	102	nt	nt
COc1cc(C(=O)Nc2ccccn2)cc(OC)c1OC	1.1	0.9	-8	28	98	1	nt
CCOC(=O)[C@@H]1[C@H]2COc3cc(OC)ccc3[C@H]2N2C(=O)N(c3cccc(F)c3)C(=O)[C@@]12C	nt	nt	nt	nt	73*	nt	99
COc1ccc([C@@H]2Sc3cc(OC)ccc3N(CCN(C(C)C)C(C)C)C(=O)[C@H]2OC(C)=O)cc1	1.1	0.8	-8	1	51*	2	101
CC(=O)/C(N=Nc1ccc2c(c1)OCO2)=C(\C)O	0.8	1.1	16	6	74*	0	102
Cc1cccc(C(=O)OCC(=O)NCCCc2ccccc2)c1O	nt	nt	nt	nt	18*	nt	100
O=C(Nc1nnc(-c2ccccc2)o1)c1cc(Cl)sc1Cl	1	1.1	0	-3	69*	-1	98
O=C(O)CC/C(=C\c1ccc(Cl)c([N+](=O)[O-])c1)c1nc2ccccc2s1	1	0.8	0	10	72*	1	101
Cc1ccc(S(=O)(=O)NC(=O)COc2ccc(Cl)cc2Cl)cc1	nt	nt	nt	nt	91	nt	nt
